Assay results published in ChEMBL document CHEMBL1671845, “Inhibitors of HCV NS5A: From Iminothiazolidinones to Symmetrical Stilbenes” (ACS Med Chem Lett, 2011).

tested on: Hepatitis C virus; assay: Antiviral activity against HCV1b infected in human HuH7 cells assessed as inhibition of viral replication after 72 hrs by FRET assay; format: functional, organism-based, Hepacivirus hominis; conditions: genotype 1b, Huh-7, 72 h
Procedure, shortened: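 Dual-replicon screen pairing an HCV genotype 1b replicon with a bovine viral diarrhea virus replicon, run in high-throughput mode. Results are reported as EC50.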

Question: Which EC50 does the source give for `O=C(CNC(=O)OCc1ccccc1)Nc1ccc(C2S/C(=N\c3cccc(F)c3)N(Cc3ccco3)C2=O)cc1` (stereo not drawn) here?
Answer: Its EC50 is 5000 nM.

Question: Which EC50 does the source give for `O=C(Nc1ccc(C2S/C(=N\c3cccc(F)c3)N(Cc3ccco3)C2=O)cc1)[C@@H]1CCCN1C(=O)CCc1ccccc1` (stereo partly drawn) here?
Answer: Its EC50 is 5100 nM.

Question: Which EC50 does the source give for `C[C@H](NC(=O)OCc1ccccc1)C(=O)Nc1ccc(C2S/C(=N\c3cccc(F)c3)N(Cc3cccnc3)C2=O)cc1` (stereo partly drawn) here?
Answer: Its EC50 is 26 nM.

Question: For `CC[C@@H](C)[C@H](NC(=O)OCc1ccccc1)C(=O)Nc1ccc(C2S/C(=N\c3cccc(F)c3)N(Cc3ccco3)C2=O)cc1` (stereo partly drawn), which EC50 is on record?
Answer: Its EC50 is 6000 nM.

Question: Which EC50 does the source give for `C[C@H](NC(=O)CCc1ccccc1)C(=O)Nc1ccc(C2S/C(=N\c3cccc(F)c3)N(Cc3ccco3)C2=O)cc1` (stereo partly drawn) here?
Answer: Its EC50 is 3100 nM.

Question: With `O=C(N[C@@H](CSCc1ccccc1)C(=O)Nc1ccc(C2S/C(=N\c3cccc(F)c3)N(Cc3ccco3)C2=O)cc1)OCc1ccccc1` (stereo partly drawn) as the compound, how does the EC50 read?
Answer: The EC50 was > 50000 nM.

Question: With `C[C@H](NC(=O)Cc1ccccc1)C(=O)Nc1ccc(C2S/C(=N\c3cccc(F)c3)N(Cc3ccco3)C2=O)cc1` (stereo partly drawn) as the compound, how does the EC50 read?
Answer: Its EC50 is 6 nM.

Question: Which EC50 does the source give for `C[C@H](NC(=O)OCc1ccccc1)C(=O)Nc1ccc(C2S/C(=N\c3cccc(F)c3)N(Cc3ccccn3)C2=O)cc1` (stereo partly drawn) here?
Answer: Its EC50 is 35 nM.

Question: For `C[C@H](NC(=O)OCc1ccccc1)C(=O)Nc1ccc(C2S/C(=N\c3ccc(Cl)cc3)N(Cc3ccco3)C2=O)cc1` (stereo partly drawn), which EC50 is on record?
Answer: Its EC50 is 510 nM.

Question: Which EC50 does the source give for `O=C(Nc1ccc(C2S/C(=N\c3cccc(F)c3)N(Cc3ccco3)C2=O)cc1)[C@@H]1CCCN1C(=O)Cc1ccccc1` (stereo partly drawn) here?
Answer: Its EC50 is 23 nM.

Question: Which EC50 does the source give for `C[C@H](NC(=O)OCc1ccccc1)C(=O)Nc1ccc(C2S/C(=N\c3ccc(C(F)(F)F)cc3)N(Cc3ccco3)C2=O)cc1` (stereo partly drawn) here?
Answer: Its EC50 is 2200 nM.

Question: With `O=C(Nc1ccc(/C=C/c2ccc(NC(=O)[C@H]3CCCN3C(=O)OCc3ccccc3)cc2)cc1)[C@H]1CCCN1C(=O)OCc1ccccc1` as the compound, how does the EC50 read?
Answer: Its EC50 is > 10000 nM.

Question: Which EC50 does the source give for `C[C@H](NC(=O)OCc1ccccc1)C(=O)Nc1ccc(C2S/C(=N\c3cccc(F)c3)N(CC3CCCO3)C2=O)cc1` (stereo partly drawn) here?
Answer: The EC50 was 650 nM.

Question: For `C[C@H](NC(=O)OCc1ccccc1)C(=O)Nc1ccc(C2S/C(=N\c3ccc(N4CCOCC4)cc3)N(Cc3ccco3)C2=O)cc1` (stereo partly drawn), which EC50 is on record?
Answer: The EC50 was 15 nM.

Question: With `O=C(N[C@@H](Cc1ccccc1)C(=O)Nc1ccc(C2S/C(=N\c3cccc(F)c3)N(Cc3ccco3)C2=O)cc1)OCc1ccccc1` (stereo partly drawn) as the compound, how does the EC50 read?
Answer: Its EC50 is > 50000 nM.

Question: With `O=C(Nc1ccc(C2S/C(=N\c3cccc4c3OCCO4)N(Cc3ccco3)C2=O)cc1)[C@@H]1CCCN1C(=O)OCc1ccccc1` (stereo partly drawn) as the compound, how does the EC50 read?
Answer: Its EC50 is 9 nM.

Question: For `O=C(Nc1ccc(C2S/C(=N\c3cccc(F)c3)N(Cc3cnccn3)C2=O)cc1)[C@@H]1CCCN1C(=O)OCc1ccccc1` (stereo partly drawn), which EC50 is on record?
Answer: The EC50 was 38 nM.

Question: For `C[C@H](NC(=O)c1ccccc1)C(=O)Nc1ccc(C2S/C(=N\c3cccc(F)c3)N(Cc3ccco3)C2=O)cc1` (stereo partly drawn), which EC50 is on record?
Answer: Its EC50 is 1900 nM.

Question: For `C[C@H](NC(=O)OCc1ccccc1)C(=O)Nc1ccc(C2S/C(=N\c3cccc4c3OCCO4)N(Cc3ccco3)C2=O)cc1` (stereo partly drawn), which EC50 is on record?
Answer: Its EC50 is 10 nM.

Question: For `N#Cc1ccc(/N=C2\SC(c3ccc(NC(=O)[C@@H]4CCCN4C(=O)OCc4ccccc4)cc3)C(=O)N2Cc2ccco2)cc1` (stereo partly drawn), which EC50 is on record?
Answer: Its EC50 is 86 nM.

Question: Which EC50 does the source give for `C[C@H](NC(=O)OCc1ccccc1)C(=O)Nc1ccc(C2S/C(=N\c3cccc(F)c3)N(Cc3ccc(F)c(F)c3F)C2=O)cc1` (stereo partly drawn) here?
Answer: Its EC50 is 550 nM.

Question: With `C[C@H](NC(=O)OCc1ccccc1)C(=O)Nc1ccc(C2S/C(=N\c3ccc(C#N)cc3)N(Cc3ccco3)C2=O)cc1` (stereo partly drawn) as the compound, how does the EC50 read?
Answer: Its EC50 is 37 nM.

Question: For `C[C@H](NC(=O)OCc1ccccc1)C(=O)Nc1ccc(C2S/C(=N\c3cccc4ncccc34)N(Cc3ccco3)C2=O)cc1` (stereo partly drawn), which EC50 is on record?
Answer: The EC50 was 20 nM.

Question: With `C[C@H](NC(=O)OCc1ccccc1)C(=O)Nc1ccc(C2S/C(=N\c3ccc(C(F)(F)F)c(F)c3)N(Cc3ccco3)C2=O)cc1` (stereo partly drawn) as the compound, how does the EC50 read?
Answer: Its EC50 is 2500 nM.

Question: Which EC50 does the source give for `CCc1ccc(/N=C2\SC(c3ccc(NC(=O)[C@H](C)NC(=O)OCc4ccccc4)cc3)C(=O)N2Cc2ccco2)cc1` (stereo partly drawn) here?
Answer: Its EC50 is 1500 nM.

Question: With `CCc1ccc(/N=C2\SC(c3ccc(NC(=O)[C@@H]4CCCN4C(=O)OCc4ccccc4)cc3)C(=O)N2Cc2ccco2)cc1` (stereo partly drawn) as the compound, how does the EC50 read?
Answer: Its EC50 is 1800 nM.

Question: Which EC50 does the source give for `O=C(Nc1ccc(C2S/C(=N\c3cccc(F)c3)N(Cc3ccco3)C2=O)cc1)OCc1ccccc1` (stereo not drawn) here?
Answer: The EC50 was 150000 nM.

Question: Which EC50 does the source give for `O=C(Nc1ccc(C2S/C(=N\c3cccc(F)c3)N(Cc3ccc(F)c(F)c3F)C2=O)cc1)[C@@H]1CCCN1C(=O)OCc1ccccc1` (stereo partly drawn) here?
Answer: Its EC50 is 600 nM.

Question: For `O=C(Nc1ccc(C2S/C(=N\c3ccc(C(F)(F)F)cc3)N(Cc3ccco3)C2=O)cc1)[C@@H]1CCCN1C(=O)OCc1ccccc1` (stereo partly drawn), which EC50 is on record?
Answer: The EC50 was 980 nM.

Question: Which EC50 does the source give for `O=C(Nc1ccc(C2S/C(=N\c3cccc(F)c3)N(Cc3ccco3)C2=O)cc1)[C@@H]1CCCN1C(=O)OCc1ccccc1` (stereo partly drawn) here?
Answer: The EC50 was 110 nM.

Question: Which EC50 does the source give for `O=C(Nc1ccc(C2S/C(=N\c3ccc(Cl)cc3)N(Cc3ccco3)C2=O)cc1)[C@@H]1CCCN1C(=O)OCc1ccccc1` (stereo partly drawn) here?
Answer: Its EC50 is 1170 nM.

Question: For `COC(=O)CCCC(=O)Nc1ccc(C2S/C(=N\c3cccc(F)c3)N(Cc3ccco3)C2=O)cc1` (stereo not drawn), which EC50 is on record?
Answer: The EC50 was 150000 nM.

Question: With `O=C(Nc1ccc(C2S/C(=N\c3ccc(C(F)(F)F)c(F)c3)N(Cc3ccco3)C2=O)cc1)[C@@H]1CCCN1C(=O)OCc1ccccc1` (stereo partly drawn) as the compound, how does the EC50 read?
Answer: The EC50 was 2200 nM.

Question: For `O=C(Nc1ccc(C2S/C(=N\c3cccc4ncccc34)N(Cc3ccco3)C2=O)cc1)[C@@H]1CCCN1C(=O)OCc1ccccc1` (stereo partly drawn), which EC50 is on record?
Answer: The EC50 was 10 nM.

Question: With `C[C@H](NC(=O)OCc1ccccc1)C(=O)Nc1ccc(C2S/C(=N\c3cccc(F)c3)N(Cc3ccco3)C2=O)cc1` (stereo partly drawn) as the compound, how does the EC50 read?
Answer: Its EC50 is 580 nM.

Question: Which EC50 does the source give for `O=C(Nc1ccc(/C=C/c2ccc(NC(=O)[C@@H]3CCCN3C(=O)Cc3ccccc3)cc2)cc1)[C@@H]1CCCN1C(=O)Cc1ccccc1` here?
Answer: The EC50 was 0.086 nM.

Question: Which EC50 does the source give for `C[C@@H](NC(=O)OCc1ccccc1)C(=O)Nc1ccc(C2S/C(=N\c3cccc(F)c3)N(Cc3ccco3)C2=O)cc1` (stereo partly drawn) here?
Answer: The EC50 was 96000 nM.

Question: For `O=C(Nc1ccc(/C=C/c2ccc(NC(=O)[C@@H]3CCCN3C(=O)OCc3ccccc3)cc2)cc1)[C@@H]1CCCN1C(=O)OCc1ccccc1`, which EC50 is on record?
Answer: Its EC50 is 10 nM.

Question: Which EC50 does the source give for `CC(OCc1ccccc1)C(=O)Nc1ccc(C2S/C(=N\c3cccc(F)c3)N(Cc3ccco3)C2=O)cc1` (stereo not drawn) here?
Answer: The EC50 was 132000 nM.

Question: With `O=C(Nc1ccc(C2S/C(=N\c3ccc(N4CCOCC4)cc3)N(Cc3ccco3)C2=O)cc1)[C@@H]1CCCN1C(=O)OCc1ccccc1` (stereo partly drawn) as the compound, how does the EC50 read?
Answer: Its EC50 is 20 nM.

Question: For `O=C(Nc1ccc(C2S/C(=N\c3cccc(F)c3)N(Cc3ccccn3)C2=O)cc1)[C@@H]1CCCN1C(=O)OCc1ccccc1` (stereo partly drawn), which EC50 is on record?
Answer: Its EC50 is 2 nM.

Question: Which EC50 does the source give for `O=C(Nc1ccc(/C=C/c2ccc(NC(=O)[C@H]3CCCN3C(=O)Cc3ccccc3)cc2)cc1)[C@H]1CCCN1C(=O)Cc1ccccc1` here?
Answer: Its EC50 is > 10000 nM.

Question: For `O=C(COCc1ccccc1)Nc1ccc(C2S/C(=N\c3cccc(F)c3)N(Cc3ccco3)C2=O)cc1` (stereo not drawn), which EC50 is on record?
Answer: The EC50 was 61000 nM.

Question: With `O=C(CCc1ccccc1)Nc1ccc(C2S/C(=N\c3cccc(F)c3)N(Cc3ccco3)C2=O)cc1` (stereo not drawn) as the compound, how does the EC50 read?
Answer: Its EC50 is 75000 nM.

Question: For `C[C@H](NC(=O)OCc1ccccc1)C(=O)Nc1ccc(C2S/C(=N\c3cccc(F)c3)N(Cc3cnccn3)C2=O)cc1` (stereo partly drawn), which EC50 is on record?
Answer: The EC50 was 25 nM.

Question: For `O=C(Nc1ccc(C2S/C(=N\c3cccc(F)c3)N(Cc3ccco3)C2=O)cc1)[C@@H]1CCCN1C(=O)c1ccccc1` (stereo partly drawn), which EC50 is on record?
Answer: The EC50 was 7900 nM.

Question: With `CC(C)(C)OC[C@H](NC(=O)OCc1ccccc1)C(=O)Nc1ccc(C2S/C(=N\c3cccc(F)c3)N(Cc3ccco3)C2=O)cc1` (stereo partly drawn) as the compound, how does the EC50 read?
Answer: The EC50 was > 50000 nM.

Question: For `O=C(Nc1ccc(C2S/C(=N\c3cccc(F)c3)N(Cc3ccco3)C2=O)cc1)[C@H]1CCCN1C(=O)OCc1ccccc1` (stereo partly drawn), which EC50 is on record?
Answer: Its EC50 is 6500 nM.

tested on: not listed separately; assay: Cytotoxicity against human HuH7 cells; format: cell-based, Huh-7; conditions: not given

Question: With `C[C@H](NC(=O)OCc1ccccc1)C(=O)Nc1ccc(C2S/C(=N\c3cccc(F)c3)N(Cc3ccco3)C2=O)cc1` (stereo partly drawn) as the compound, how does the CC50 read?
Answer: The CC50 was > 100000 nM.

tested on: not listed separately; assay: Chemical stability of the compound in DMSO assessed as conversion of (2S)-1-(4-(3-(3-fluorophenyl)-1-(furan-2-ylmethyl)-4-hydroxy-5-oxo-2-thioxoimidazolidin- 4-yl)phenylamino)-1-oxopropan-2-ylcarbamate after 18 hrs by HPLC analysis; format: physicochemical; conditions: not given

Question: Which Stability does the source give for `C[C@H](NC(=O)Cc1ccccc1)C(=O)Nc1ccc(C2S/C(=N\c3cccc(F)c3)N(Cc3ccco3)C2=O)cc1` (stereo partly drawn) here?
Answer: Its Stability is “Unstable”.

Question: For `C[C@H](NC(=O)OCc1ccccc1)C(=O)Nc1ccc(C2S/C(=N\c3cccc(F)c3)N(Cc3ccco3)C2=O)cc1` (stereo partly drawn), which Stability is on record?
Answer: Its Stability is “Unstable”.

tested on: not listed separately; assay: Chemical stability of the compound in DMSO assessed as conversion of (2S)-N-(4-(3-(3-Fluorophenyl)-1-(furan-2-ylmethyl)-4-hydroxy-5-oxo-2- thioxoimidazolidin-4-yl)phenyl)-2-(2-phenylacetamido)propanamide by HPLC analysis; format: physicochemical; conditions: not given

Question: For `C[C@H](NC(=O)Cc1ccccc1)C(=O)Nc1ccc(C2S/C(=N\c3cccc(F)c3)N(Cc3ccco3)C2=O)cc1` (stereo partly drawn), which Stability is on record?
Answer: Its Stability is “Unstable”.

Question: With `C[C@H](NC(=O)OCc1ccccc1)C(=O)Nc1ccc(C2S/C(=N\c3cccc(F)c3)N(Cc3ccco3)C2=O)cc1` (stereo partly drawn) as the compound, how does the Stability read?
Answer: Its Stability is “Unstable”.
